Measured values reported in ChEMBL document CHEMBL1149586 (Bioorg Med Chem, 2007).

Columns and labels:
[1] = biological target: T1, Interstitial collagenase (Homo sapiens, UniProt P03956); experiment: Inhibition of MMP1
T1 sequence (P03956 whole entry): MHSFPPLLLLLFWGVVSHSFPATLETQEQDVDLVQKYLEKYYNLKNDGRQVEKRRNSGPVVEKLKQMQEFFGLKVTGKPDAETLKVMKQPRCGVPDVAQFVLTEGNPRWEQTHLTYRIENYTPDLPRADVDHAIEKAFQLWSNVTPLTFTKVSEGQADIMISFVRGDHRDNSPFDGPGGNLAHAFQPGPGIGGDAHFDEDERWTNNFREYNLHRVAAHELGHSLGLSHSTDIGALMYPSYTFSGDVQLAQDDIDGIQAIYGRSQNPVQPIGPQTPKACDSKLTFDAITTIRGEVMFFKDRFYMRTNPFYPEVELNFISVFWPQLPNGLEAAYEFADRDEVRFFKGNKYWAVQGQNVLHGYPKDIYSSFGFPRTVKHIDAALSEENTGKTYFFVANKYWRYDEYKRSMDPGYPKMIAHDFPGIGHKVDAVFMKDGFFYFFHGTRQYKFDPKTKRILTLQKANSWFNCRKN

[2] = biological target: 72 kDa type IV collagenase (Homo sapiens, UniProt P08253); experiment: Inhibition of MMP2
Sequence of 72 kDa type IV collagenase (P08253 whole entry): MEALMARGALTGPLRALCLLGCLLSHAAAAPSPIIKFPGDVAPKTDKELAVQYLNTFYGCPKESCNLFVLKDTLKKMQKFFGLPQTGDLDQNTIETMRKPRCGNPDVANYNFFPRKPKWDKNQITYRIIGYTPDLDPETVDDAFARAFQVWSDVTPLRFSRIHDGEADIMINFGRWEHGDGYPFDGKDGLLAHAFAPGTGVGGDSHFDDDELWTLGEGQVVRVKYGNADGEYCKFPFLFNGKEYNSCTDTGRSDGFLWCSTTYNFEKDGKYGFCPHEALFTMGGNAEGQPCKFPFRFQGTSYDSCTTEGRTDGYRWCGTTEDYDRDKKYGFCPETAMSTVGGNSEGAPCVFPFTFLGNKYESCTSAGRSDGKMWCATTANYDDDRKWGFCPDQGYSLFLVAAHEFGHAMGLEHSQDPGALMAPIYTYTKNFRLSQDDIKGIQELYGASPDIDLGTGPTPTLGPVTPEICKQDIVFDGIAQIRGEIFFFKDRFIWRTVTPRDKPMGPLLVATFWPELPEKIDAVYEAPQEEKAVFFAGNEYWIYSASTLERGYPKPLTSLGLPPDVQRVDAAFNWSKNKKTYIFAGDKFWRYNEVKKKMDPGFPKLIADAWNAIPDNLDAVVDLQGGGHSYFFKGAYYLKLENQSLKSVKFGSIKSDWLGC
Outline: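 Incubated with compound at 1 to 5000 nM. Started with a fluorogenic quenched peptide substrate (1–10 nM). Initial hydrolysis rate, with (Vi) and without (Vo) compound, was followed by fluorescence.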

[3] = biological target: Stromelysin-1 (Homo sapiens, UniProt P08254); experiment: Inhibition of MMP3
Sequence of Stromelysin-1 (P08254 whole entry): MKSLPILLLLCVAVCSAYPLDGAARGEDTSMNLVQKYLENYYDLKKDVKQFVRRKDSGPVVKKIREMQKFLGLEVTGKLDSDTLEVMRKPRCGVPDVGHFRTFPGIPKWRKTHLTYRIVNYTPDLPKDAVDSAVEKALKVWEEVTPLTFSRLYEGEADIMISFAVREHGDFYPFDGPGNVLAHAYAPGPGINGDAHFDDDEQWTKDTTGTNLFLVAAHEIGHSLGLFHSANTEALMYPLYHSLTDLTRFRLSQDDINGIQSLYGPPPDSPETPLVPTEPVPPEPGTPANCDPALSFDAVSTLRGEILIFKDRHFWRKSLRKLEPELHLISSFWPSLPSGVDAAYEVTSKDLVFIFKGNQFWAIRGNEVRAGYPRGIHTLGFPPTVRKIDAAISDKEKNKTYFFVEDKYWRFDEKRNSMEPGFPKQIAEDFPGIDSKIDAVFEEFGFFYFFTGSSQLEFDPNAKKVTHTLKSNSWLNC

[4] = biological target: Matrix metalloproteinase-9 (Homo sapiens, UniProt P14780); experiment: Inhibition of MMP9
Sequence of Matrix metalloproteinase-9 (P14780 whole entry): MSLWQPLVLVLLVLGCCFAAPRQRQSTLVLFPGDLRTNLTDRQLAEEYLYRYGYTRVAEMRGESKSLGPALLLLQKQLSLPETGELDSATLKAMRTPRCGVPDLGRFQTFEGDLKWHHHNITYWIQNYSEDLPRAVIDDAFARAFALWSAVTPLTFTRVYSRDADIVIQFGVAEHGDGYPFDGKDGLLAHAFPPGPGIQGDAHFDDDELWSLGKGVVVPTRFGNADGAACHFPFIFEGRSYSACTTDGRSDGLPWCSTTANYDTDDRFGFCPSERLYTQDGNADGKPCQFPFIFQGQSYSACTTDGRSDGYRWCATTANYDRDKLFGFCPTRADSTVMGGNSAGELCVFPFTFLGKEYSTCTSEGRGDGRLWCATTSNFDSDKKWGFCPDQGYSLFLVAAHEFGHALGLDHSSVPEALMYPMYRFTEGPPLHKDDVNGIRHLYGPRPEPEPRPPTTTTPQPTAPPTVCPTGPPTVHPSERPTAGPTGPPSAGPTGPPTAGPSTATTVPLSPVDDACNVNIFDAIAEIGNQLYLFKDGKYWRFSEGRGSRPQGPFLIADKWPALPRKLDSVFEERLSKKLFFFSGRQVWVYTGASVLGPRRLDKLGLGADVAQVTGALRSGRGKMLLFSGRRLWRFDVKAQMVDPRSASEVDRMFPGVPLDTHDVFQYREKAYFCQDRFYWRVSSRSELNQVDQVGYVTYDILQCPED

[5] = biological target: Matrix metalloproteinase-14 (Homo sapiens, UniProt P50281); experiment: Inhibition of MMP14
[6] = biological target: Neutrophil collagenase (Homo sapiens, UniProt P22894); experiment: Inhibition of MMP8
Sequence of Neutrophil collagenase (P22894 whole entry): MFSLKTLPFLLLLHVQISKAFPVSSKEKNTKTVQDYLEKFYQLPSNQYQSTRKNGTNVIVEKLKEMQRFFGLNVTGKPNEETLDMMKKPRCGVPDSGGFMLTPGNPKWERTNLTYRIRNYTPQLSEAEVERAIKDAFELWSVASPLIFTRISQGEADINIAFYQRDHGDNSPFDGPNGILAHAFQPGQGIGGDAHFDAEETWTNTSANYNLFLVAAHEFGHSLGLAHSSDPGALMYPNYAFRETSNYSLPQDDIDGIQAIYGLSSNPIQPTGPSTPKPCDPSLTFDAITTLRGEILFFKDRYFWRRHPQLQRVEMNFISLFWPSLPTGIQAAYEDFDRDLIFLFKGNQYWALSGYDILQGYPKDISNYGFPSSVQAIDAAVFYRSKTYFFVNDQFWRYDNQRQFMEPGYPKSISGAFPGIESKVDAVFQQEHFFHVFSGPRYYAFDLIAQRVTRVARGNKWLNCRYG
Outline: (§1)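 Human recombinant pro-enzymes, freshly activated with p-aminophenylmercuric acetate at 37 °C for 2 h. Used at 0.6 nM for MMP-13 and 3.8 nM for MMP-8. Incubated with compound from 1 to 5000 nM. Assay began with addition of a fluorogenic substrate (1–10 nM). Initial rates of peptide cleavage were measured fluorimetrically, with (Vi) and without (Vo) compound.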

[7] = biological target: Collagenase 3 (Homo sapiens, UniProt P45452); experiment: Inhibition of MMP13; outline: as §1

Row | SMILES | IC50 [1] | IC50 [2] | IC50 [3] | IC50 [4] | IC50 [5] | IC50 [6] | IC50 [7]
1 | CCCCCC/C=C(\CC(=O)NO)C(=O)N[C@@H](Cc1c[nH]c2ccccc12)C(=O)NC | 32000 nM | 123 nM | > 10000 nM | > 10000 nM | 2660 nM | 101 nM | 122 nM
2 | CNC(=O)[C@H](Cc1c[nH]c2ccccc12)NC(=O)/C(=C/C=C/c1ccccc1)CC(=O)NO | 1240 nM | 120 nM | 21000 nM | 38 nM | 2490 nM | – | –
3 | CNC(=O)[C@H](Cc1c[nH]c2ccccc12)NC(=O)/C(=C/CCc1ccccc1)CC(=O)NO | 9130 nM | 280 nM | 1920 nM | 45 nM | 53100 nM | – | –

The next compounds have a lower IC50 [5] than those just listed; values first:

Row | IC50 [1] | IC50 [2] | IC50 [3] | IC50 [4] | IC50 [5] | IC50 [6] | IC50 [7] | SMILES
4 | 984 nM | 78500 nM | 8610 nM | 974 nM | 913 nM | – | – | C/C=C/C=C(\CC(=O)NO)C(=O)N[C@@H](Cc1c[nH]c2ccccc12)C(=O)NC
5 | – | – | – | – | 13.4 nM | – | – | CNC(=O)[C@H](Cc1c[nH]c2ccccc12)NC(=O)[C@@H](CC(=O)NO)CC(C)C [ILOMASTAT]
6 | 18 nM | 9.2 nM | – | 17 nM | 10 nM | – | – | CNC(=O)[C@H](Cc1c[nH]c2ccccc12)NC(=O)/C(=C/C(C)C)CC(=O)NO
